Measurements from ChEMBL document CHEMBL1121566, “Synthesis and aldose reductase inhibitory activity of 7-sulfamoylxanthone-2-carboxylic acids” (J Med Chem, 1980).
Activity calls are given as the source filed them. No cut-off for these calls is given here.

What was measured:
[1] = target: Aldo-keto reductase family 1 member B1 (Oryctolagus cuniculus) (UniProt P15122); test: Antiallergic agent with Aldose reductase Inhibitory Activity at 10E-5 M concentration
Outline: (§1)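 Enzyme was from frozen rabbit lenses, homogenized in water and spun at 10000g. The 50–75% ammonium sulfate fraction was dissolved in 0.05 M NaCl. The assay used 0.067 M phosphate pH 6.0 and 2 × 10^-5 M NADPH, and was started with 5 × 10^-4 M D,L-glyceraldehyde (final). NADPH loss was followed at 340 nm for 2 min at 37 °C. Inhibitors were dissolved in minimal 0.1 N NaOH and diluted with water.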

[2] = target: Aldo-keto reductase family 1 member B1 (Oryctolagus cuniculus) (UniProt P15122); test: Antiallergic agent with Aldose reductase Inhibitory Activity at 10E-6 M concentration; outline: as §1
[3] = target: Aldo-keto reductase family 1 member B1 (Oryctolagus cuniculus) (UniProt P15122); test: Percent inhibition of rabbit lens aldose reductase in vitro at 10E-4 M concentration; outline: as §1
[4] = test system: Aldose reductase (Oryctolagus cuniculus); test: In vitro inhibitory activity towards rabbit lens aldose reductase; Active

SMILES | inhibition [1] [%] | inhibition [2] [%] | inhibition [3] [%] | inhibition [4]
NS(=O)(=O)c1ccc2oc3ccc(C(=O)O)cc3c(=O)c2c1 | 20 | 10 | 70 | –
CN(CCO)S(=O)(=O)c1ccc2oc3ccc(C(=O)O)cc3c(=O)c2c1 | 96 | 83 | 100 | Active
O=C(O)c1ccc2oc3ccc(S(=O)(=O)CCO)cc3c(=O)c2c1 | 77 | 50 | 96 | –
O=c1c(O)c(-c2ccc(O)c(O)c2)oc2cc(O)cc(O)c12 | 52 | 9 | – | –
O=C(O)c1ccc2oc3ccc(OCC(O)CO)cc3c(=O)c2c1 (stereo not given) | 46 | 8 | 88 | –
O=C(O)c1ccc2oc3ccc(S(=O)(=O)O)cc3c(=O)c2c1 | 43 | 0 | 70 | –
C[S+]([O-])c1ccc2oc3ccc(C(=O)O)cc3c(=O)c2c1 (stereo not given) | 20 | 0 | 63 | –
CC(C)N(C)S(=O)(=O)c1ccc2oc3ccc(C(=O)O)cc3c(=O)c2c1 | 69 | 17 | 89 | –
CC(O)c1ccc2oc3ccc(C(=O)O)cc3c(=O)c2c1 (stereo not given) | 10 | 10 | 50 | –
O=C(O)c1ccc2oc3ccc([S+]([O-])CCO)cc3c(=O)c2c1 (stereo not given) | 50 | 17 | 87 | –
O=C(O)c1ccc2oc3ccc(S(=O)(=O)NCCO)cc3c(=O)c2c1 | 38 | 0 | 79 | –
O=C(O)c1ccc2oc3ccccc3c(=O)c2c1 | 10 | 0 | 20 | –
CN(C)S(=O)(=O)c1ccc2oc3ccc(C(=O)O)cc3c(=O)c2c1 | 87 | 67 | 94 | Active
O=C(O)c1ccc2oc3ccc(S(=O)(=O)N(CCO)CCO)cc3c(=O)c2c1 | 49 | 2 | 89 | –
O=C(O)c1ccc2oc3ccc(SCCO)cc3c(=O)c2c1 | 65 | 7 | 93 | –
COC(C)c1ccc2oc3ccc(C(=O)O)cc3c(=O)c2c1 (stereo not given) | 6 | 0 | 70 | –
CCN(C)S(=O)(=O)c1ccc2oc3ccc(C(=O)O)cc3c(=O)c2c1 | 81 | 23 | 92 | –
O=C(O)c1ccc2oc3ccc(S(=O)(=O)N4CCCC4)cc3c(=O)c2c1 | 46 | 0 | 85 | –
O=C(O)c1ccc2oc3ccc(S(=O)(=O)N4CCOCC4)cc3c(=O)c2c1 | 6 | 0 | 76 | –
CC(C)CN(C)S(=O)(=O)c1ccc2oc3ccc(C(=O)O)cc3c(=O)c2c1 | 75 | 25 | 95 | –
COCC[S+]([O-])c1ccc2oc3ccc(C(=O)O)cc3c(=O)c2c1 (stereo not given) | 12 | 4 | 65 | –
CC(C)NS(=O)(=O)c1ccc2oc3ccc(C(=O)O)cc3c(=O)c2c1 | 30 | 0 | 72 | –
CNS(=O)(=O)c1ccc2oc3ccc(C(=O)O)cc3c(=O)c2c1 | 40 | 25 | 75 | –
